High-throughput results (PubChem BioAssay)
NR1D1 modulator: Rev-erb alpha (human) modulation; activity, % at 10 µM; P20393; 370,000 compounds, 0.79% hits; Rev-erbα–FITC-DNA binding, fluorescence polarization, 90 min;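 active = activity above about 14%, limit read from the data; passing the limit was not always enough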;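 note: 0% = DMSO wells with 35 nM protein and 100% = DMSO wells with 750 nM protein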
Target sequence (P20393 whole entry, looked up): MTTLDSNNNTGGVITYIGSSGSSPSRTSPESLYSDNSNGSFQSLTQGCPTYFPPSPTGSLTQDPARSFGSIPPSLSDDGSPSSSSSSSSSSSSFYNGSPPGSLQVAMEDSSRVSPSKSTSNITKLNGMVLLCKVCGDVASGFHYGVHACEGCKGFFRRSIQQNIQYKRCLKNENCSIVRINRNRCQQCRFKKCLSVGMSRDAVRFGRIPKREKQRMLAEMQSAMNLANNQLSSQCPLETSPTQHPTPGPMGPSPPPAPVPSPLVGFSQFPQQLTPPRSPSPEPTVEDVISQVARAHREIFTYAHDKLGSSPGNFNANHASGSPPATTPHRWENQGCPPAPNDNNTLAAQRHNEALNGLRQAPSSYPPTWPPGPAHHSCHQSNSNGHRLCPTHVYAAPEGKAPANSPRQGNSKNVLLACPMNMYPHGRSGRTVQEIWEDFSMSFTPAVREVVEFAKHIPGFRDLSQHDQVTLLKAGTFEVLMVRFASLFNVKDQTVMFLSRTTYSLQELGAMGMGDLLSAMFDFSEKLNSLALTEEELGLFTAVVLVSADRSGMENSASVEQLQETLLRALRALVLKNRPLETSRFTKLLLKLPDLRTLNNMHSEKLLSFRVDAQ
NR2E3 ag-1: activates human photoreceptor nuclear receptor NR2E3; AID 2300; inhibition of corepressor binding, % at 4.78 µM; Q9Y5X4; GST-NR2E3/biotin-RetCOR TR-FRET, 1536-well; 320,000 compounds, 0.12% hits;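 active = percent inhibition above the cutoff of mean plus 3 SD of all tested compounds, set per screening campaign, cut at about 20% in these data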;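 note: 0% = DMSO wells and 100% = biotin wells as full block of FRET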
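Material: NR2E3–RetCOR corepressor complex / Incubation: Compound–protein incubation for 5 h at 4 °C / Dosing: compound at 4.8 µM, single dose / Detection: time-resolved FRET / Benchmarks: high control biotin, low control 0.6% DMSO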
NR2E3 ag-2: human photoreceptor-specific nuclear receptor agonism. Q9Y5X4. CHO-S Gal4-NCOR/VP16-NR2E3 two-hybrid, luciferase. inhibition of corepressor binding, % at 3.98 µM. 360,000 compounds, 0.35% hits. AID 602229;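 active = inhibition above the mean of all tested compounds plus 3 SD, cut at about 70% in these data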;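 note: 0% = DMSO with NR2E3 transfected cells and 100% = cells lacking NR2E3 construct; higher means lower luciferase signal from less NR2E3 corepressor binding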
SKN-1 inh: inhibitors of C. elegans SKN-1; C. elegans VP596 Pgst-4::GFP/RFP ratio, acrylamide-induced, 24 h; inhibition, % at 21.8 µM; 360,000 compounds, 0.49% hits; AID 624304;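 active = interference check ratio from 0.5 to 1.5 plus GFP to RFP signal ratio inhibition reaching or exceeding a fixed threshold, cut at about 30% in these data, passing the limit was not always enough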
PG9 Ab binder: binds the HIV-1 gp120 antibody PG9. 360,000 compounds, 0.43% hits. TR-FRET gp120-PG9 antibody binding. inhibition, % at 6.7 µM. AID 624416; in the data active = inhibition above about 8.5%
MT1-MMP act inh: MT1-MMP (human) activation inhibition | HT1080 RFP-PRO-GFP cells, GFP/RFP ratio fluorescence, overnight; percent of plate control window, DMSO zero | 360,000 compounds, 0.061% hits | AID 651647 | P50281 | GFP/RFP ratio change, % at 20 µM;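 active = GFP/RFP ratio change of at least 30% with cell ATP level not reduced by more than half and red fluorescence within 50% of control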
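Test system: HT1080 RFP-PRO-GFP cells; Benchmarks: DMSO and RFP-L50D-GFP cell wells; Timing: cells overnight before dosing, compound overnight, 37 °C, 5% CO2; Compound: one 20 µM compound dose with 1% DMSO; Read-out: GFP/RFP fluorescence ratio.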
PG9 bind confirm: confirmation of small molecules binding HIV-1 gp120 antibody PG9 | shares compounds with PG9 Ab binder | TR-FRET PG9 antibody binding, biochemical | inhibition, % at 6.7 µM | 1,500 compounds, 90% hits | AID 651571; in the data active = inhibition above about 9%
PGV04 counter: counter-screen for PG9 binders: binding control antibody PGV04 | shares compounds with PG9 Ab binder | 1,500 compounds, 95% hits | inhibition, % at 6.7 µM | AID 651604 | TR-FRET PGV04 antibody-gp120 binding, biochemical; in the data active = inhibition above about 9.5%
PG9 bind DR: PG9 antibody binding, dose response; shares compounds with PG9 Ab binder; TR-FRET PG9 antibody-gp120 binding inhibition; IC50, µM; 95 tested, under 10 active; in the data active = IC50 below about 10 µM
PGV04 binding DR: PGV04 binding, dose response counter-screen | 95 compounds, 20% hits | TR-FRET binding to control antibody PGV04 | shares compounds with PG9 Ab binder | IC50, µM
PG126 binding DR: binds control antibody PG126 in PG9 counter-screen. AID 651939. shares compounds with PG9 Ab binder. TR-FRET binding to antibody PG126, counterscreen. IC50, µM. 95 compounds, 20% hits
* hit, by the source's call. In the library only some 1.9% were active in any assay of this set; here they are far more common. Cut-off read from the data, not from the text of the source, unless noted: active = IC50 below about 9 µM; inactive = the rest.

Screening COc1cccc2cc(C(=O)N3CCc4ccccc43)c(=O)oc12 returned NR1D1 modulator -2, NR2E3 ag-1 0, NR2E3 ag-2 -9, SKN-1 inh 3, PG9 Ab binder -1 and MT1-MMP act inh 5.
CC(=O)N1CCCc2cc(S(=O)(=O)Nc3cccc(C)c3C)ccc21 was read as NR1D1 modulator 0, NR2E3 ag-1 1, NR2E3 ag-2 36, SKN-1 inh 0 and PG9 Ab binder -1.
`COc1cnc(-c2ccccn2)nc1Oc1ccccc1Cl` gave NR1D1 modulator 1, NR2E3 ag-1 1, NR2E3 ag-2 0, SKN-1 inh -21, PG9 Ab binder 0 and MT1-MMP act inh 0.
For CNC(=O)NC(=O)CSc1nc(-c2cccs2)c(C#N)c(=O)[nH]1 the results were NR1D1 modulator 5, NR2E3 ag-2 -13, SKN-1 inh 6, PG9 Ab binder 58*, MT1-MMP act inh 1, PG9 bind confirm 58* and PGV04 counter 70*.
`CCOc1ccc(C2C(C(=O)c3ccc(C)o3)=C(O)C(=O)N2Cc2cccnc2)cc1` (stereo unspecified) gave NR1D1 modulator -2, NR2E3 ag-1 14, NR2E3 ag-2 16, SKN-1 inh 9, PG9 Ab binder 23*, MT1-MMP act inh -3, PG9 bind confirm 35* and PGV04 counter 41*.
For COc1ccccc1NC(=O)c1ccc2nsnc2c1 the results were NR1D1 modulator 4, NR2E3 ag-1 1, NR2E3 ag-2 -51, SKN-1 inh 10, PG9 Ab binder -3 and MT1-MMP act inh -2.
For COc1cccc2cc(C(=O)C3=C(O)C(=O)N(CCN(C)C)C3c3ccc(F)cc3)oc12 (stereo unspecified) the results were NR1D1 modulator 1, NR2E3 ag-1 9, NR2E3 ag-2 -13, SKN-1 inh 5, PG9 Ab binder 21*, MT1-MMP act inh 4, PG9 bind confirm 31* and PGV04 counter 41*.
Screening C[C@@H]1CCC[C@]2(O[C@H](CCO)C[C@H](O)[C@H]2O)O1 returned NR1D1 modulator -4, NR2E3 ag-1 -1, NR2E3 ag-2 -9, SKN-1 inh 9, PG9 Ab binder 13*, MT1-MMP act inh -2, PG9 bind confirm -3 and PGV04 counter -2.
For Cc1cc(N2CCN(Cc3ccccc3)CC2)n2nc(C)nc2n1 the results were NR1D1 modulator 4.
For O=C(Nc1nc(-c2ccccc2)nc2ccccc12)c1ccc(F)cc1 the results were NR1D1 modulator 2, NR2E3 ag-1 4, NR2E3 ag-2 1, SKN-1 inh -4, PG9 Ab binder 11*, MT1-MMP act inh -6, PG9 bind confirm 16* and PGV04 counter 27*.
`Cc1onc(-c2ccccc2)c1C(=O)Nc1cccc2nsnc12` gave NR1D1 modulator 16, NR2E3 ag-1 -2, NR2E3 ag-2 -39, SKN-1 inh 7, PG9 Ab binder 66*, MT1-MMP act inh -5, PG9 bind confirm 72* and PGV04 counter 81*.
For COc1ccc(C(=O)Nc2ccc(S(=O)(=O)N3CCCC3)cc2)c(OC)c1 the results were NR1D1 modulator 15, NR2E3 ag-1 1, NR2E3 ag-2 11, SKN-1 inh 3, PG9 Ab binder 11*, MT1-MMP act inh 1, PG9 bind confirm 13* and PGV04 counter 17*.
For COc1cc(C2C(C(=O)c3ccc(C)o3)=C(O)C(=O)N2CCN2CCOCC2)ccc1OCCC(C)C (stereo unspecified) the results were NR1D1 modulator 2, NR2E3 ag-2 -33, SKN-1 inh 1, PG9 Ab binder 12*, MT1-MMP act inh -2, PG9 bind confirm 19* and PGV04 counter 22*.
CCCOC(=O)CSc1nc(N)c(C#N)c(-c2ccco2)c1C#N was read as NR1D1 modulator -2, NR2E3 ag-1 2, NR2E3 ag-2 -1, SKN-1 inh 22, PG9 Ab binder 0 and MT1-MMP act inh -1.
For CCOC(=O)c1c(C)[nH]sc1=S the results were NR1D1 modulator 5, NR2E3 ag-2 -25, SKN-1 inh 6, PG9 Ab binder 17*, MT1-MMP act inh 1, PG9 bind confirm 9.3*, PGV04 counter 8, PG9 bind DR >67, PGV04 binding DR inactive and PG126 binding DR inactive.
Cc1ccc(SC2=C[C@@]3(O)CC[C@@H](O)[C@@](Sc4ccc(C)cc4)(C2=O)[C@H]3O)cc1 was read as NR1D1 modulator -5, NR2E3 ag-2 -2, SKN-1 inh -2, PG9 Ab binder 1 and MT1-MMP act inh 4.
For O=S1(=O)c2ccc(N3CCC[C@@H]3CO)cc2O[C@@H]2CCN1C2 the results were NR1D1 modulator 4.
Screening O=C1Cc2c([nH]c3ccc(Br)cc23)-c2ccccc2N1 returned NR1D1 modulator -8, NR2E3 ag-2 8, SKN-1 inh -6, PG9 Ab binder 11*, MT1-MMP act inh -4, PG9 bind confirm 16* and PGV04 counter 22*.
For COC(=O)C1=C(C(=O)OC)C2CCCC1C1N=NN(c3ccccc3)C21 (stereo unspecified) the results were NR1D1 modulator -5 and PG9 Ab binder 0.
CC(C)c1ccc(OCC(=O)NC(=S)Nc2ccc3c4c(cccc24)CC3)cc1 was read as NR1D1 modulator 7, NR2E3 ag-1 6, NR2E3 ag-2 -4, SKN-1 inh -14, PG9 Ab binder 11*, MT1-MMP act inh 2, PG9 bind confirm 11* and PGV04 counter 12*.
`CCOc1ccc(NC(=O)COC(=O)c2ccc3c(c2)OCCO3)cc1` gave NR1D1 modulator 4, NR2E3 ag-1 1, NR2E3 ag-2 21, SKN-1 inh -19, PG9 Ab binder 54*, MT1-MMP act inh 1, PG9 bind confirm 48* and PGV04 counter 60*.
Screening COCC(=O)N1C[C@H]2CON(C)[C@H]2C[C@H]1c1cccc(-c2cc(Cl)cc(Cl)c2)c1 returned NR1D1 modulator 3 and PG9 Ab binder 0.
